Laboratory results published in ChEMBL document CHEMBL1125829, “1,3,8-trisubstituted xanthines. Effects of substitution pattern upon adenosine receptor A1/A2 affinity” (J Med Chem, 1991).

What was measured:
Adenosine receptor A1 [1] = molecular target: T1, Adenosine receptor A1 (Rattus norvegicus, UniProt P25099); test: Binding affinity against Adenosine A1 receptor in rat cortex by displacement of [3H]cyclohexyladenosine (CHA)
T1 sequence (P25099 whole entry): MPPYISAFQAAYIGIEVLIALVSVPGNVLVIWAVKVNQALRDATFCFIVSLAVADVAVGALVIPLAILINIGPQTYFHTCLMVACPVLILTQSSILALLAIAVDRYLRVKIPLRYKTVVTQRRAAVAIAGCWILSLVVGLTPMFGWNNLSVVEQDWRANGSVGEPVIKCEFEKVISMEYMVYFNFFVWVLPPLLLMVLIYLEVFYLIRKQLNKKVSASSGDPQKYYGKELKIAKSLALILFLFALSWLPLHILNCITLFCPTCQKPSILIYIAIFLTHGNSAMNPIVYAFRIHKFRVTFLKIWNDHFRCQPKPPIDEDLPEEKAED
Method in brief: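 Male Sprague-Dawley rat cerebral cortex membranes, homogenized in 50 mM Tris-HCl pH 7.4, pretreated 30 min at 37 °C with ADA (2 IU/mL), 7.5 mg tissue per tube. 1.0 nM [3H]CHA, 12 xanthine concentrations, triplicates, 2 h at 25 °C; nonspecific with 10 μM 2-chloroadenosine; filtration, scintillation counting.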

[2] = molecular target: Adenosine receptors; A1 & A2 (Rattus norvegicus) (UniProt P29276+P25099+P30543); test: Ratio of binding affinities for adenosine A2 and A1 receptors; type: protein assay
Adenosine A2 receptor [3] = molecular target: T2, Adenosine A2 receptor (Rattus norvegicus, UniProt P29276+P30543); test: Binding affinity against Adenosine A2 receptor in rat striatum by displacement of [3H]N-ethyladenosine-5''-uronamide(NECA); type: tissue-based
Method in brief: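 Male Sprague-Dawley rat striatal membranes, 5 mg tissue, in 50 mM Tris-HCl pH 7.7 with 10 mM MgCl2, 0.1 unit/mL ADA and 50 nM CPA to block A1 sites. 4 nM [3H]NECA, 12 xanthine concentrations, triplicates, 1 h at room temperature; nonspecific with 100 μM CPA; filtration counting. IC50 by log-logit, Ki by Cheng-Prusoff (Kd 4 nM).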

Adenosine A2 receptor [4] = molecular target: T2, Adenosine A2 receptor; test: Binding affinity against adenosine A2 receptor in rat striatum by the displacement of [3H]N-ethyladenosine-5''-uronamide(NECA).; type: tissue-based
Adenosine receptor A1 [5] = molecular target: T1, Adenosine receptor A1; test: Binding affinity against adenosine A1 receptor in rat cortex by the displacement of [3H]cyclohexyladenosine (CHA).; type: tissue-based

Row | SMILES | Ki (Adenosine receptor A1 [1]) | Ratio [2] | Ki (Adenosine A2 receptor [3]) | Ki (Adenosine A2 receptor [4]) | Ki (Adenosine receptor A1 [5])
1 | CCCn1c(=O)c2nc(-c3cccs3)[nH]c2n(C)c1=O | 9.68 nM | 74 | 719 nM | – | –
2 | CCCn1c(=O)c2nc(-c3ccncc3)[nH]c2n(CCC)c1=O | – | – | – | 136 nM | 3.23 nM
3 | CCCn1c(=O)n(C)c(=O)c2[nH]c(C3CCCC3)nc21 | – | – | – | 247 nM | 0.85 nM
4 | CCCn1c(=O)c2nc(C3CCCCC3)[nH]c2n(C)c1=O | – | – | – | 995 nM | 5.02 nM
5 | CCCn1c(=O)c2nc(-c3ccc(C#N)cc3)[nH]c2n(C)c1=O | – | – | – | 446 nM | 5.95 nM
6 | CCCn1c(=O)c2nc(-c3cccnc3)[nH]c2n(CCC)c1=O | 11.6 nM | 30 | 347 nM | – | –
7 | CCCn1c(=O)c2nc(-c3ccc(C#N)cc3)[nH]c2n(CCC)c1=O | – | – | – | 189 nM | 4.48 nM
8 | CCCn1c(=O)c2nc(-c3ccsc3)[nH]c2n(C)c1=O | 6.4 nM | 49 | 315 nM | – | –
9 | CCCn1c(=O)c2nc(C3CCCC3)[nH]c2n(C)c1=O | – | – | – | 1010 nM | 1.06 nM
10 | CCCn1c(=O)c2nc(-c3ccsc3)[nH]c2n(CCC)c1=O | – | – | – | 39.4 nM | 2.04 nM
11 | CCCn1c(=O)c2nc(-c3ccncc3)[nH]c2n(C)c1=O | – | – | – | 3760 nM | 27.6 nM
12 | CCCn1c(=O)c2nc(-c3cccnc3)[nH]c2n(C)c1=O | – | 44 | 3100 nM | – | –
13 | CCCn1c(=O)n(C)c(=O)c2[nH]c(C3CCCCC3)nc21 | – | – | – | 403 nM | 1.81 nM
14 | CCCn1c(=O)c2nc(-c3ccc(O)cc3)[nH]c2n(CCC)c1=O | – | – | – | – | 0.63 nM
15 | CCCn1c(=O)c2nc(-c3ccc(O)cc3)[nH]c2n(C)c1=O | – | – | – | 263 nM | 1.28 nM
16 | CCCn1c(=O)c2nc(-c3cccs3)[nH]c2n(CCC)c1=O | – | 54 | 173 nM | – | –

Other lines, results leading:

Row | Ki (Adenosine receptor A1 [1]) | Ratio [2] | Ki (Adenosine A2 receptor [3]) | Ki (Adenosine A2 receptor [4]) | Ki (Adenosine receptor A1 [5]) | SMILES
17 | 3.2 nM | – | – | – | – | CCCn1c(=O)c2[nH]c(-c3cccs3)nc2n(CCC)c1=O
18 | 4.68 nM | 15 | 70.3 nM | – | – | CCCn1c(=O)n(C)c(=O)c2[nH]c(-c3ccsc3)nc21
19 | – | – | – | 58 nM | 49.6 nM | CCCn1c(=O)c2nc(/C=C/c3ccccc3)[nH]c2n(C)c1=O
20 | – | – | – | 254 nM | 13.9 nM | CCCn1c(=O)n(C)c(=O)c2[nH]c(-c3ccc(C#N)cc3)nc21
21 | 70.2 nM | – | – | – | – | CCCn1c(=O)c2[nH]c(-c3cccnc3)nc2n(C)c1=O
22 | – | – | – | 593 nM | 57.8 nM | CCCn1c(=O)c2nc(CCc3ccccc3)[nH]c2n(CCC)c1=O
23 | – | – | – | 81.5 nM | 2.54 nM | CCCn1c(=O)n(C)c(=O)c2[nH]c(-c3ccc(O)cc3)nc21
24 | – | – | – | 85.1 nM | – | CCCn1c(=O)c2nc(/C=C/c3ccccc3)[nH]c2n(CCC)c1=O
25 | – | – | – | 93.3 nM | – | CCCn1c(=O)n(C)c(=O)c2[nH]c(-c3ccccc3)nc21
26 | – | – | – | 476 nM | 21.8 nM | CCCn1c(=O)n(C)c(=O)c2[nH]c(-c3ccncc3)nc21
27 | 72.8 nM | 16 | 1200 nM | – | – | CCCn1c(=O)n(C)c(=O)c2[nH]c(-c3cccnc3)nc21
28 | – | – | – | 329 nM | 8.93 nM | CCCn1c(=O)n(C)c(=O)c2[nH]c(-c3cccs3)nc21
29 | – | – | – | 1440 nM | 275 nM | CCCn1c(=O)c2nc(CCc3ccccc3)[nH]c2n(C)c1=O
30 | – | – | – | 1050 nM | 259 nM | CCCn1c(=O)n(C)c(=O)c2[nH]c(CCc3ccccc3)nc21
31 | – | – | – | 644 nM | – | Cn1c(=O)c2nc(-c3ccccc3)[nH]c2n(C)c1=O [8-PHENYL THEOPHYLLINE]
32 | – | – | – | 46.5 nM | – | CCCn1c(=O)n(C)c(=O)c2[nH]c(/C=C/c3ccccc3)nc21
33 | – | – | – | 553 nM | – | CCCn1c(=O)c2nc(-c3ccccc3)[nH]c2n(C)c1=O
